For orientation: Tmax means the time at which the peak concentration occurs. What is called Cmax is the peak of the concentration-time curve. For orientation: EC50 means the concentration needed to bring the measured effect to its halfway point. As usually defined, the half-life is the time in which the quantity being followed falls by half. The low end stands for rapid decline, the high end for slow decline. The term AUC(0-t) denotes the area under the concentration-time curve up to a stated or last time point. Read a high AUC(0-t) as high exposure.

Results on 1 compound are retold here after ChEMBL document CHEMBL4011639, “Discovery of Novel Nucleotide Prodrugs with Improved Potency Against HCV Variants Carrying NS5B S282T Mutation” (J Med Chem, 2017).

The test system of data set [1] is Mus musculus. The data set is described as follows: Subacute toxicity in ICR mouse assessed as weight change in kidney at 100 to 1000 mg/kg, administered once a day via oral gavage for 14 days. The data set is classed as organism-based. The conditions noted are these: in vivo, 336 h. The method, boiled down: (§1)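 ICR mice, 22−25 g, 5 per sex per group, gavaged daily for 14 days at 100, 500 or 1000 mg/kg in 30% PEG400/30% Tween 20/20% corn oil/20% water, with a vehicle control group. Observed daily for body weight change, skin and fur, inflammation and necrosis. Animals anesthetized on day 15; organ weights (liver, kidney) taken. Serum SGOT/SGPT compared with controls.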

Data set [2] deals with Mus musculus. The data set is described as follows: Subacute toxicity in ICR mouse assessed as effect on appearance of hepatocytes at 100 to 1000 mg/kg, administered once a day via oral gavage for 14 days by hematoxylin/eosin-staining based microscopic analysis. The data set is classed as organism-based. The conditions noted are these: in vivo, 336 h. The method in brief:
(§2)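 Same 14-day daily oral gavage design as the subacute study (ICR mice, 5 per sex per group, 100/500/1000 mg/kg or vehicle). Liver and kidney taken after anesthesia on day 15, processed routinely, cut as 5 μm paraffin sections, stained with hematoxylin and eosin and examined microscopically.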

Data set [3] relates to Mus musculus. As to the kind of experiment: Subacute toxicity in ICR mouse assessed as weight change in liver at 100 to 1000 mg/kg, administered once a day via oral gavage for 14 days. Type of data set: organism-based. The conditions noted are these: in vivo, 336 h. The method, boiled down:
as §1

Data set [4] deals with Mus musculus. The data set is described as follows: Subacute toxicity in ICR mouse assessed as effect on hepatic perilobular vein at 100 to 1000 mg/kg, administered once a day via oral gavage for 14 days by hematoxylin/eosin-staining based microscopic analysis. Type of data set: organism-based. The conditions noted are these: in vivo, 336 h. The method, boiled down: as §2

The nature of data set [5]: Tmax in Beagle dog at 150 mg/kg, administered via oral gavage measured up to 24 hrs post dose by LC/MS/MS analysis. The conditions noted are these: in vivo. Type of data set: ADME, organism-based, Canis lupus familiaris. The method in brief: (§3)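 Beagle dogs, 3 per sex, given a single oral gavage dose of 150 mg/kg in 20% w/v hydroxypropyl-β-cyclodextrin in water, 2.5 mL/kg. K2EDTA blood taken by venipuncture at 0.5, 0.75, 1, 2, 4, 6, 8, 12 and 24 h. Plasma extracted with ice-cold acetonitrile, then LC/MS/MS in positive MRM mode with zolpidem as internal standard. Noncompartmental analysis; mean ± SD.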

Another data set concerns the target T1, UMP-CMP kinase (Homo sapiens, UniProt P30085).
T1 sequence (P30085 whole entry): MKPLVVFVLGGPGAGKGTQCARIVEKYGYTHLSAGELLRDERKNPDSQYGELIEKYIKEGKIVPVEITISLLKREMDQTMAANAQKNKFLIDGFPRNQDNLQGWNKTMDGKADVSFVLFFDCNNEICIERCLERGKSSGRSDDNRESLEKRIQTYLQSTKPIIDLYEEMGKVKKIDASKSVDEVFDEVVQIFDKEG
As to the kind of experiment: Drug metabolism in human HuH7 cells assessed as UMP-CMP kinase-mediated ((2R,3R,4R,5R)-5-(4-amino-2-oxopyrimidin-1(2H)-yl)-4-fluoro-3-hydroxy-4-methyltetrahydrofuran-2-yl)methyl dihydrogen phosphate metabolite formation at 50 uM after 48 hrs by LC/MS/MS analysis. Type of data set: ADME, cell-based. The method, boiled down: (§4)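 Huh-7 cells plated at 0.35 million/mL in DMEM with 10% FBS (about 1 million per well at dosing) and grown 18 h. At each time point cells were washed with cold saline and lysed in methanol with internal standard. Semiquantified by LC/MS/MS MRM as Δ mean peak-area ratio relative to t0.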

The test system of data set [6] is Mus musculus. The data set is described as follows: Subacute toxicity in ICR mouse assessed as body weight loss at 100 to 1000 mg/kg, administered once a day via oral gavage for 14 days. Type of data set: organism-based. The note with it: in vivo, 336 h. The method in brief:
as §1

Data set [7] is described as follows: Cmax in Beagle dog at 150 mg/kg, administered via oral gavage measured up to 24 hrs post dose by LC/MS/MS analysis. The data set is classed as ADME, organism-based, Canis lupus familiaris. The conditions noted are these: in vivo. On the set-up: dose 150 mg/kg, route oral. The method, boiled down:
as §3

For data set [8], the system named is Mus musculus. The data set is described as follows: Acute toxicity in ICR mouse assessed as body weight loss at 150 to 1800 mg/kg, administered via oral gavage measured once a day over 14 days. Type of data set: organism-based. The note with it: in vivo, 336 h. The method, boiled down: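 ICR mice, 22−25 g, 5 per sex per group. Single oral gavage at 150, 500, 1200 or 1800 mg/kg in vehicle of 30% PEG400/30% Tween 20/20% corn oil/20% water, with a vehicle control. Mortality, morbidity, clinical signs and body weight change recorded once daily for 14 days.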

Data set [9] has as its system Mus musculus. As to the kind of experiment: Subacute toxicity in ICR mouse assessed as alteration in basic levels of SGOT at 100 to 1000 mg/kg, administered once a day via oral gavage for 14 days. Type of data set: organism-based. The note with it: in vivo, 336 h. The method in brief: as §1
A short description of data set [10]: Inhibition of wild type NS5B in HCV genotype 1b replicon expressed in human HuH7 cells after 72 hrs by bright Glo-luciferase reporter gene assay. Type of data set: cell-based, Hepatitis C virus subtype 1b. The note with it: Hepatitis C virus, Huh-7, 72 h. The method in brief:
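Huh7 cells carrying HCV genotype 1b replicon, 8000 per well, in duplicate 3-fold dilution series with 0.5% DMSO final; 72 h at 37 °C, 5% CO2. Viability read by Cell Titer-Fluor fluorescence after 5 min; replicon inhibition read by Bright-Glo luciferase luminescence in the same wells. EC50 and CC50 come from curve fitting.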

Data set [11] has as its system Hepatitis C virus subtype 1b. The data set is described as follows: Ratio of EC50 for HCV genotype 1b replicon NS5B S282T mutant to EC50 for wild type HCV genotype 1b replicon NS5B. The method in brief:
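Huh7 cells carrying wild-type or S282T mutant HCV genotype 1b replicon, 8000 cells per well, exposed to 3-fold compound dilution series (0.5% DMSO final, duplicates) for 72 h at 37 °C, 5% CO2. Replicon activity read by Bright-Glo luciferase luminescence. EC50 averaged from duplicate determinations; ratio taken as S282T EC50 over wild-type EC50.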
For orientation: A replicon is a self-replicating genome or part of one, used to study replication in cells.

The nature of data set [12]: Half life in human liver S9 fraction at 10 uM by LC/MS/MS analysis. The data set is classed as ADME. The method, boiled down:
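Compound at 10 μM working solution (1% DMSO, 5% MeOH in 100 mM Tris) incubated at 37 °C with human liver S9 at 1 mg protein/mL final. Reactions stopped with cold acetonitrile containing tolbutamide internal standard at 0, 5, 10, 20, 30 and 60 min. Parent measured by LC/MS/MS (MRM) as analyte/IS peak area ratio, given as percent remaining versus 0 min; half-life fitted.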

Data set [13] can be described thus: Drug metabolism in human HuH7 cells assessed as carboxylesterase-mediated (S)-2-((S)-(((2R,3R,4R,5R)-5-(4-amino-2-oxopyrimidin-1(2H)-yl)-4-fluoro-3-hydroxy-4-methyltetrahydrofuran-2-yl)methoxy)(hydroxy)phosphoryloxy)propanoic acid metabolite formation at 50 uM after 48 hrs by LC/MS/MS analysis. Type of data set: ADME, cell-based. The method, boiled down: as §4

A short description of data set [14]: Drug metabolism in human HuH7 cells assessed as ((2R,3R,4R,5R)-4-fluoro-3-hydroxy-5-(4-hydroxy-2-oxo-3,4-dihydropyrimidin-1(2H)-yl)-4-methyltetrahydrofuran-2-yl)methyl tetrahydrogen triphosphate metabolite formation at 50 uM after 48 hrs by LC/MS/MS analysis. Type of data set: ADME, cell-based. The note with it: huh-7, 48 h. The method, boiled down: as §4
A short description of data set [15]: AUClast in Beagle dog at 150 mg/kg, administered via oral gavage measured up to 24 hrs post dose by LC/MS/MS analysis. The data set is classed as ADME, organism-based, Canis lupus familiaris. On the set-up: dose 150 mg/kg, time < 24 hr, route oral. The note with it: in vivo. The method, boiled down:
as §3

Data set [16] can be described thus: Drug metabolism in human HuH7 cells assessed as carboxylesterase-mediated (S)-isopropyl 2-((S)-(((2R,3R,4R,5R)-5-(4-amino-2-oxopyrimidin-1(2H)-yl)-4-fluoro-3-hydroxy-4-methyltetrahydrofuran-2-yl)methoxy)(phenoxy)phosphoryloxy)propanoate metabolite formation at 50 uM after 48 hrs by LC/MS/MS analysis. The data set is classed as ADME. The conditions noted are these: cell-based. The method in brief:
as §4

Data set [17] concerns Mus musculus. The data set is described as follows: Subacute toxicity in ICR mouse assessed as alteration in basic levels of SGPT at 100 to 1000 mg/kg, administered once a day via oral gavage for 14 days. The conditions noted are these: in vivo, 336 h. The data set is classed as organism-based. The method, boiled down:
as §1

For `CCCC(=O)Nc1ccn([C@@H]2O[C@H](CO[P@@](=O)(N[C@@H](C)C(=O)OC(C)C)Oc3ccccc3)[C@@H](O)[C@@]2(C)F)c(=O)n1`, the Activity entry with Mus musculus [1], in the data set with Mus musculus [2], with Mus musculus [3], in the data set on Mus musculus [4], with Mus musculus [6] and in the data set on Mus musculus [8] was “Non-Toxic” throughout. Further, the Activity entry in the data set with Mus musculus [9] and with Mus musculus [17] was “Non-Toxic” in each case. In [5], the Tmax came to 54 min. Besides, the Drug metabolism entry is on record as “Metabolite_Detected” on UMP-CMP kinase, “Metabolite_Detected” in data set [13], “Metabolite_Notdetected” in data set [14] and “Metabolite_Detected” in [16]. In data set [7], the concentration peaked (Cmax) at 0.0513 µg/mL. Moreover, the EC50 in [10] worked out at 0.24 µM. Also, the Ratio EC50 in data set [11] was 3.2. In addition, the half-life at 10 µM in data set [12] was found to be 9.6 min. Besides, the exposure AUC(0-t) at 24 h in data set [15] turned out to be 0.248 µg·h/mL.
